Our source for the MIC values is ChEMBL document CHEMBL1140345, “Conformational constraint in oxazolidinone antibacterials. Synthesis and structure-activity studies of (azabicyclo[3.1.0]hexylphenyl)oxazolidinones” (2005).

In experiment [1] the test system is Enterococcus faecalis. Description: Minimum inhibitory concentration against Enterococcus faecalis UC9217. The experiment is classed as functional. The procedure, abridged: (§1)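 Broth microdilution MIC following the NCCLS M7-A4 approved standard for dilution susceptibility testing of aerobically growing bacteria. The method is taken as accurate to within one dilution.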

Experiment [2] concerns Staphylococcus aureus. Description: Minimum inhibitory concentration against methicillin, ciprofloxacin, rifampin, imipenem-resistant Staphylococcus aureus UC12673. In kind it is functional. The procedure, abridged:
(§2)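 MIC determined by standard broth microdilution following the NCCLS M7-A4 approved standard for dilution susceptibility testing of aerobically growing bacteria.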

The subject of experiment [3] is Streptococcus pneumoniae. Description: Minimum inhibitory concentration against penicillin-susceptible Streptococcus pneumoniae UC9912. In kind it is functional. As to conditions: Streptococcus pneumoniae; read-out: MIC. The procedure, abridged:
as §1

For experiment [4], the system named is Staphylococcus aureus. Description: Minimum inhibitory concentration against methicillin-susceptible Staphylococcus aureus UC9213. In kind it is functional. The procedure, abridged: as §2
The subject of experiment [5] is Staphylococcus epidermidis. Description: Minimum inhibitory concentration against methicillin-resistant Staphylococcus epidermidis UC12084.
Experiment [6] concerns Haemophilus influenzae. Description: Minimum inhibitory concentration against ampicillin-reisitant Haemophilus influenzae UC30063. In kind it is functional. As to conditions: Haemophilus influenzae; read-out: MIC. The procedure, abridged:
as §1

Experiment [7] has as its system Escherichia coli. Description: Minimum inhibitory concentration against Escherichia coli UC6674. In kind it is functional. The procedure, abridged: as §1
The subject of experiment [8] is Staphylococcus epidermidis. Description: Minimum inhibitory concentration against methicillin-resistant Staphylococcus epidermidis UC12084; Range is from 0.5-1 ug/mL.
Experiment [9] concerns Haemophilus influenzae. Description: Minimum inhibitory concentration against ampicillin-reisitant Haemophilus influenzae UC30063; Range is from 4-8 ug/mL. The experiment is classed as functional. The procedure, abridged:
as §1

Molecules are shown by their SMILES. In brackets after ≈: the same amount, converted by molar mass.

Turning to `O=C(NC[C@H]1CN(c2cc(F)c(N3C[C@@H]4[C@H](C3)[C@H]4C(=O)O)c(F)c2)C(=O)O1)C(Cl)Cl`, the MIC in [1] is 0.5 µg/mL (≈ 1.08 µM); in experiment [2], 0.5 µg/mL (≈ 1.08 µM); in experiment [3], 0.5 µg/mL (≈ 1.08 µM); in experiment [4], 1 µg/mL (≈ 2.15 µM); in experiment [5] it was 0.5 µg/mL (≈ 1.08 µM); in experiment [6] it was 4 µg/mL (≈ 8.62 µM).

`CNC(=O)[C@H]1[C@@H]2CN(c3c(F)cc(N4C[C@H](CNC(C)=O)OC4=O)cc3F)C[C@@H]21`: the MIC in experiment [1] came to 1 µg/mL (≈ 2.45 µM); in [2] it was 2 µg/mL (≈ 4.9 µM); in experiment [3], 0.5 µg/mL (≈ 1.22 µM); in experiment [4], 2 µg/mL (≈ 4.9 µM); in experiment [5], 1 µg/mL (≈ 2.45 µM); in experiment [6], 16 µg/mL (≈ 39.2 µM). Moreover, the MIC in experiment [7] was > 64 µg/mL.

For `CC(=O)NC[C@H]1CN(c2cc(F)c(N3C[C@@H]4[C@H](C3)[C@H]4C(=O)NCc3ccccn3)c(F)c2)C(=O)O1`, the MIC was 1 µg/mL (≈ 2.06 µM) in experiment [1]; 4 µg/mL (≈ 8.24 µM) in experiment [2]; 0.5 µg/mL (≈ 1.03 µM) in experiment [3]; 4 µg/mL (≈ 8.24 µM) in [4]; 1 µg/mL (≈ 2.06 µM) in experiment [5]; > 64 µg/mL in experiment [6].

`CC(=O)NC[C@H]1CN(c2cc(F)c(N3C[C@@H]4[C@H](C3)[C@H]4C(=O)NO)c(F)c2)C(=O)O1`: the MIC in [1] was 2 µg/mL (≈ 4.87 µM); in experiment [2] it was 4 µg/mL (≈ 9.75 µM); in [3] it was 1 µg/mL (≈ 2.44 µM); in [4], 4 µg/mL (≈ 9.75 µM); in experiment [5], 2 µg/mL (≈ 4.87 µM); in experiment [6] it was 32 µg/mL (≈ 78 µM). Further, in [7], the MIC is > 64 µg/mL.

Regarding `N[C@@H]1[C@H]2CN(c3c(F)cc(N4C[C@H](CNC(=O)C(F)F)OC4=O)cc3F)C[C@@H]12`, the MIC in [1] came out at 2 µg/mL (≈ 4.97 µM); in [2], 2 µg/mL (≈ 4.97 µM); in [3] it was 1 µg/mL (≈ 2.49 µM); in [4] it was 4 µg/mL (≈ 9.94 µM); in [5] it was 2 µg/mL (≈ 4.97 µM); in [6], 8 µg/mL (≈ 19.9 µM).

For the compound `CC(=O)NC[C@H]1CN(c2cc(F)c(N3C[C@@H]4[C@H](C3)[C@H]4C(=O)N(C)C)c(F)c2)C(=O)O1`, the MIC was determined as 4 µg/mL (≈ 9.47 µM) in [1]; 4 µg/mL (≈ 9.47 µM) in experiment [2]; 2 µg/mL (≈ 4.73 µM) in [3]; 4 µg/mL (≈ 9.47 µM) in experiment [4]; 2 µg/mL (≈ 4.73 µM) in experiment [5]; 64 µg/mL (≈ 152 µM) in [6]. Further, in experiment [7], the MIC is > 64 µg/mL.

As to `CC(=O)NC[C@H]1CN(c2cc(F)c(N3C[C@@H]4[C@H](C3)[C@H]4C(=O)Nc3nccs3)c(F)c2)C(=O)O1`, the MIC in experiment [1] was 0.5 µg/mL (≈ 1.05 µM); in [2], 1 µg/mL (≈ 2.09 µM); in [3], 0.13 µg/mL (≈ 0.272 µM); in experiment [4], 2 µg/mL (≈ 4.19 µM); in experiment [5], 0.25 µg/mL (≈ 0.524 µM); in experiment [6] it was > 64 µg/mL.

In the case of `CC(=O)NC[C@H]1CN(c2cc(F)c(N3C[C@@H]4[C@H](C3)[C@H]4C(=O)NOCc3ccccc3)c(F)c2)C(=O)O1`, the MIC is 2 µg/mL (≈ 4 µM) in experiment [1]; 2 µg/mL (≈ 4 µM) in experiment [2]; 1 µg/mL (≈ 2 µM) in experiment [3]; 4 µg/mL (≈ 7.99 µM) in [4]; 1 µg/mL (≈ 2 µM) in [5]; > 64 µg/mL in experiment [6]. Moreover, in [7], the MIC is > 64 µg/mL.

Consider `CC(=O)NC[C@H]1CN(c2cc(F)c(N3C[C@@H]4[C@H](C3)[C@H]4C(=O)NCc3ccco3)c(F)c2)C(=O)O1`, for which the MIC in experiment [1] is 1 µg/mL (≈ 2.11 µM); in [2] it was 2 µg/mL (≈ 4.22 µM); in experiment [3], 0.5 µg/mL (≈ 1.05 µM); in [4] it was 2 µg/mL (≈ 4.22 µM); in experiment [5], 1 µg/mL (≈ 2.11 µM); in experiment [6], > 64 µg/mL.

As to `COc1ccc(NC(=O)[C@H]2[C@@H]3CN(c4c(F)cc(N5C[C@H](CNC(C)=O)OC5=O)cc4F)C[C@@H]32)cn1`, the MIC in experiment [1] was 1 µg/mL (≈ 1.99 µM); in experiment [2] it was 2 µg/mL (≈ 3.99 µM); in [3], 0.5 µg/mL (≈ 0.997 µM); in experiment [4] it was 2 µg/mL (≈ 3.99 µM); in [5] it was 1 µg/mL (≈ 1.99 µM); in [6] it was > 64 µg/mL.

`N[C@@H]1[C@H]2CN(c3c(F)cc(N4C[C@H](CNC(=O)C(Cl)Cl)OC4=O)cc3F)C[C@@H]12`: the MIC in [1] worked out at 2 µg/mL (≈ 4.59 µM); in experiment [2], 2 µg/mL (≈ 4.59 µM); in experiment [3], 0.5 µg/mL (≈ 1.15 µM); in experiment [4], 4 µg/mL (≈ 9.19 µM); in experiment [5] it was 2 µg/mL (≈ 4.59 µM); in experiment [6], 4 µg/mL (≈ 9.19 µM).

`CC(=O)NC[C@H]1CN(c2cc(F)c(N3C[C@@H]4[C@H](C3)[C@H]4C(=O)O)c(F)c2)C(=O)O1`: the MIC in experiment [1] is 1 µg/mL (≈ 2.53 µM); in [2] it was 1 µg/mL (≈ 2.53 µM); in experiment [3], 1 µg/mL (≈ 2.53 µM); in [8], 1 µg/mL (≈ 2.53 µM); in [4], 2 µg/mL (≈ 5.06 µM); in [7], > 64 µg/mL. This compound also returned an MIC in experiment [9] of 8 µg/mL (≈ 20.2 µM).
